Consider three compounds from ChEMBL document CHEMBL1124035, “1-Amino-substituted 4-methyl-5H-pyrido[4,3-b]indoles (gamma-carbolines) as tricyclic analogues of ellipticines: a new class of antineoplastic agents” (1988).

SMILES strings stand for the structures.

For orientation: T/C means the result in the treated group divided by that in the control group, in per cent.

For experiment [1], the system named is Mus musculus. Nature of the experiment: Antitumor activity against C38 adenocarcinoma cells at a dose of 50 mg/kg administered intravenously in mice; tumor volume at D38 (T/C). Particulars: route intravenous. The format is functional, MC-38. An outline of the steps:
(§1)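 Hybrid BD F1 mice, 10 per group, were implanted sc with a standard 3-mm3 C38 colon adenocarcinoma fragment. Drugs were given iv at the stated doses on D1 or on D2 + D9. Read-out was tumor size in treated versus control mice (T/C) at the day stated.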

Experiment [2] concerns Mus musculus. Nature of the experiment: Antitumor activity against C38 adenocarcinoma cells at a dose of 50 mg/kg administered intravenously on D1 to mice; tumor volume at D38 (T/C). The class given is functional, MC-38. Particulars: route intravenous. A digest of the protocol: as §1
For experiment [3], the system named is Mus musculus. Briefly: Antitumor activity against P388 cells at a dose of 10 mg/kg administered intraperitoneally to mice. The class given is functional. Particulars: route intraperitoneal.
In experiment [4] the test system is Mus musculus. Briefly: Antitumor activity against P388 cells at a dose of 5 mg/kg administered intraperitoneally to mice. The format is functional. Particulars: route intraperitoneal.
Experiment [5] relates to Mus musculus. Briefly: Antitumor activity against P388 leukemia in mice at a dose of 1.5 mg/kg administered intraperitoneally for 5 days. The class given is functional. Particulars: route intraperitoneal. An outline of the steps: (§2)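 CDF1 hybrid male or female mice, 10 per group, were inoculated ip with 10^6 viable P388 cells on day 0. Drugs in distilled water were given ip (0.1 mL/10 g body weight) daily D1-5. Vehicle, 5-fluorouracil and BD 84 were given the same way. T/C = median survival day of treated / controls × 100; T/C > 128% was significant; cures counted at D60.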

Experiment [6] deals with Mus musculus. Nature of the experiment: Median survival day of L1210 (iv) to L1210 leukemia model when a dose of 20 mg/kg administered intravenously to mice. The format is functional. A digest of the protocol:
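L1210 leukaemia in CDF1 hybrid male or female mice, 10 per group. At D0, 10^5 viable cells were inoculated ip, followed by a single iv dose on D1. Median survival day was recorded, and T/C was calculated as treated/control median survival × 100.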

Experiment [7] has as its system Mus musculus. Nature of the experiment: Weight change in g when a dose of 20 mg/kg (iv) to L1210 leukemia mice model. The class given is functional. An outline of the steps:
(§3)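 Mice received 10^5 L1210 leukemia cells ip at D0, then a single iv drug dose at D1. Read-outs were weight change (g), median survival day, T/C % and survivors at D30.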

Experiment [8] has as its system Mus musculus. Briefly: Median survival day in B16 melanoma cell line when a dose of 20 mg/kg administered intraperitoneally to mice. The format is functional. Particulars: route intraperitoneal. An outline of the steps:
(§4)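 B16 melanoma in hybrid BD F1 mice. At D0 each mouse was inoculated ip with 0.5 mL of homogenate made from 1 g of tumour in 10 mL of physiological serum. Compounds were given ip daily at the stated doses for 9 days (D1-9), with cis-platinum 0.5 mg/kg under the same schedule as positive control.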

Experiment [9] deals with Mus musculus. Nature of the experiment: Survivors at day 30 when a dose of 20 mg/kg to P388 leukemia model; 0/10. The class given is functional.
Experiment [10] deals with Mus musculus. Briefly: Antitumor activity against P388 cells at a dose of 20 mg/kg administered intraperitoneally P388 Leukemia model. The class given is functional. Particulars: route intraperitoneal. A digest of the protocol: (§5)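 Mice were inoculated ip with 10^6 P388 leukemia cells at D0, then given a single ip drug dose on D1. Weight change was recorded. T/C % = median survival day of treated / controls × 100; survivors counted at D30; 10 mice per dose group, 20 controls.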

Experiment [11] relates to Mus musculus. Briefly: Median survival day in B16 melanoma cell line when a dose of 5 mg/kg administered intraperitoneally to mice. The format is functional. Particulars: route intraperitoneal. An outline of the steps: as §4
Experiment [12] concerns Mus musculus. Nature of the experiment: Antitumor activity against P388 cells at a dose of 80 mg/kg administered intraperitoneally P388 Leukemia model. The format is functional. Particulars: route intraperitoneal. An outline of the steps:
as §5

Experiment [13] relates to Mus musculus. Briefly: Median survival day in B16 melanoma cell line when a dose of 30 mg/kg administered intraperitoneally to mice. Particulars: route intraperitoneal. The format is functional. An outline of the steps: as §4
In experiment [14] the test system is Mus musculus. Nature of the experiment: Survivors at day 30 when a dose of 80 mg/kg to P388 leukemia model; 0/10. The format is functional.
In experiment [15] the test system is Mus musculus. Nature of the experiment: Median survival day in P388 leukemia mice model when a dose of 100 mg/kg administered intravenously. The format is functional. Particulars: route intravenous. A digest of the protocol:
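P388 leukaemia in CDF1 hybrid mice, 10 per group. At D0, 10^6 viable cells were inoculated ip, followed by a single iv dose on D1. Weight change, median survival day, T/C (treated/control median survival × 100) and survivors at D30 were recorded.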

For experiment [16], the system named is Mus musculus. Briefly: Survivors at day 60 when a dose of 10 mg/kg to B16 melanoma infected mice; 0/10.
The test system of experiment [17] is Mus musculus. Nature of the experiment: Survivors at day 60 when a dose of 5 mg/kg to B16 melanoma infected mice; 3/10.
Experiment [18] has as its system Mus musculus. Briefly: Median survival day of B16 melanoma infected mice when a dose of 10 mg/kg administered intraperitoneally. The format is functional. Particulars: route intraperitoneal. A digest of the protocol: as §4
Experiment [19] has as its system Mus musculus. Briefly: Antitumor activity against P388 leukemia in mice at a dose of 20 mg/kg administered intraperitoneally. The class given is functional, organism-based. The arrangement: dose 20 mg/kg. A digest of the protocol: as §2
Experiment [20] has as its system Mus musculus. Nature of the experiment: Weight change in g when a dose of 20 mg/kg intravenous administration to L1210 leukemia mice model. The format is functional. An outline of the steps:
as §3

The subject of experiment [21] is Mus musculus. Nature of the experiment: Antitumor activity against P388 cells at a dose of 10 mg/kg administered intraperitoneally to P388 leukemia model. The format is functional. Particulars: route intraperitoneal. A digest of the protocol:
as §5

In the case of `Cc1cnc(NCCCN(C)C)c2c3cc(O)ccc3n(C)c12`, the values for the Tumor volume in the experiment with Mus musculus [1] and in the experiment with Mus musculus [2] were 0% and 30%, respectively. In addition, the T/C with Mus musculus [3] is 167%; in the experiment on Mus musculus [4], 173%; in the experiment with Mus musculus [5], 164%. The compound also yielded a Median survival day in the experiment with Mus musculus [6] of 14. This compound returned a Weight change in the experiment on Mus musculus [7] of -1.1 g.
For the compound `CCN(CC)CCCNc1[nH]cc(C)c2nc3ccc(O)cc3c1-2`, the Median survival day stood at 58 in the experiment on Mus musculus [8], 48 in the experiment with Mus musculus [11] and 9 in the experiment with Mus musculus [13]. For the same compound, the Survivors with Mus musculus [9] and in the experiment on Mus musculus [14] was 0 each time. Also, the T/C with Mus musculus [10] was 139%; with Mus musculus [12], 20%.
Consider `CCN(CC)CCCNc1ncc(C)c2c1c1cc(O)ccc1n2C`, for which the Median survival day with Mus musculus [15] came out at 24.3; in the experiment on Mus musculus [18], 19.3. Also, the results for the Survivors with Mus musculus [16] and in the experiment on Mus musculus [17] were 0 and 3, respectively. Besides, the T/C entry is “Toxic” in the experiment with Mus musculus [19] and 156% in the experiment on Mus musculus [21]. This compound also yielded a Weight change with Mus musculus [20] of -0.4 g.
